Measurements from different studies.
Each line is one published result; the experiments were not run side by side.
Target: Ephrin type-A receptor 7 (EPHA7, Homo sapiens, UniProt Q15375)

With `Cc1nn(C)cc1-c1nc2c(N3CCN(Cc4ccc(Cl)cc4)CC3)c(Cl)cnc2[nH]1` the remaining binding was 100% (binding; competition with immobilised ligand; 1 µM).
For `O=c1[nH]c2ccccc2n1C1CCN(Cc2ccc(-c3[nH]c4cc5ncnc5cc4nc3-c3ccccc3)cc2)CC1`, the remaining signal was 109% (cell-free assay; 0.5 µM).
The remaining binding of `Nc1ncc(-c2nc(N3CCOCC3)nc(N3CCOCC3)n2)c(C(F)F)n1` is reported as 86% (cell-free assay; competition with immobilised ligand; 10 µM).
`N#CC1(c2ccccn2)CCN(Cc2cc(C(=O)O)c(=O)n3ccccc23)CC1` has a remaining binding of 100% (cell-free assay; competition with immobilised ligand; 1 µM).
With `CC(C)(C)c1cc(C=C(C#N)C#N)cc(Br)c1O` the remaining activity was 107% (enzyme activity; inhibitor; 0.5 µM).
The remaining binding of `COc1ncccc1-c1cnn2ccc(N3CCN(C(=O)OC(C)C)CC3)nc12` is reported as 100% (binding; competition with immobilised ligand; 1 µM).
`Cn1cc(-c2cccc(N3CCc4c(sc5c4CC(C)(C)C5)C3=O)c2CO)cc(Nc2ccncn2)c1=O` has an inhibition of 83% (enzyme activity; inhibitor; 1 µM).
With `COc1cc(Nc2ncc(F)c(Nc3ccc4c(n3)NC(=O)C(C)(C)O4)n2)cc(OC)c1OC` the inhibition was 100% (binding; competition with immobilised ligand; 10 µM).
With `Cn1cc(-c2cc(F)cc(N3CCn4c(cc5c4CCCC5)C3=O)c2CO)cc(Nc2ccc(N3CCN(C4COC4)CC3)cn2)c1=O` the inhibition was 13% (enzyme activity; inhibitor; 0.1 µM).
`Cn1cncc1[C@@](O)(COc1ccc(C#N)cc1-c1ccc(OC(F)(F)F)cc1)c1ccc(C#N)cc1` gave a remaining binding of 100% (cell-free assay; competition with immobilised ligand; 1 µM).
